# MrgX1 antagonist: antagonists of human MrgX1 receptor | Q96LB2 | MRGX1-HEK293 calcium flux, Fluo-4, BAM8-22 antagonism; active compounds read low | B-score at 10 µM | 310,000 compounds, 1.3% hits | AID 588676;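 active means calcium-response B-score plate-corrected more than 3 library SD below zero, starting fluorescence within 5 deviations, no agonist response on first addition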;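 further: peak minus trough fluorescence over baseline after final BAM8-22 challenge near maximal dose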
# Target sequence (Q96LB2 whole entry, looked up): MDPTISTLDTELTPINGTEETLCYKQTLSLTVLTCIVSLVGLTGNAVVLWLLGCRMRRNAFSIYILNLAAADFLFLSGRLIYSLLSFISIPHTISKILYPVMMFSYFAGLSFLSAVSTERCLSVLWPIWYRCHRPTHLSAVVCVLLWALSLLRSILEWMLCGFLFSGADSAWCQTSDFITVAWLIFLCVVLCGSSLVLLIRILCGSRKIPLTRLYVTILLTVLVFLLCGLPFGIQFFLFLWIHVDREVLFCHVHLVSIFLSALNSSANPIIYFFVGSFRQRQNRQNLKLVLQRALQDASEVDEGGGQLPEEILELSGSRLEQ
# MrgX1 PAM: human MrgX1 positive allosteric modulation, primary screen | Q96LB2 | MrgX1-HEK293, Fluo-4 calcium flux, FDSS; active compounds read high | B-score at 10 µM | 310,000 compounds, 0.63% hits | AID 588675;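 active means plate-corrected calcium response at least 3 library SD above typical, normal starting fluorescence, not activating the receptor alone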;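 further: compound read alongside a low EC10 to EC30 dose of BAM8-22 agonist; peak minus trough fluorescence over baseline measured at the second addition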
# RGS4 inh: human RGS4 inhibition; HEK293 M3R/RGS4 inducible, Fluo-4 calcium flux; active compounds read high; triggered by carbachol at its EC20; B-score at 10 µM; 310,000 compounds, 0.45% hits;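 active means B-score, a plate-corrected calcium signal, over three deviations above library mean, with baseline fluorescence within five deviations of library mean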;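 further: RGS4 expression induced by doxycycline in cells with stable M3 receptor; B-score is computed from the integrated fluorescence ratio over baseline after carbachol; higher B-score means a larger calcium signal and so more RGS4 inhibition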
# Target sequence (P49798 whole entry, looked up): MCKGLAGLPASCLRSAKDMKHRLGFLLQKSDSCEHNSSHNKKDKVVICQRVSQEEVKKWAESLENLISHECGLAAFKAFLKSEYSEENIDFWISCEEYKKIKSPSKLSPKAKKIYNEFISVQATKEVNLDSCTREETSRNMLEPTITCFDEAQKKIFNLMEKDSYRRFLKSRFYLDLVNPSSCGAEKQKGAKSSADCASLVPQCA
# RGS4 pot: RGS4 potentiation or activation | HEK293 M3R/inducible RGS4, carbachol calcium flux Fluo4; active compounds read low | B-score at 10 µM | 310,000 compounds, 0.92% hits | AID 463111;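 active means B-score of the integrated calcium signal more than 4 SD below the library mean, with starting fluorescence not abnormally high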;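 further: negative B-score means reduced calcium response which marks RGS4 activation or potentiation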
#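 test system = HEK293 cells with stable M3R and inducible RGS4 | schedule = recording 10 s baseline at 1 Hz, 100 s post-agonist | technique = Fluo4-AM (2 µM) calcium-flux fluorescence, kinetic read | measure = Agonist-evoked peak-minus-minimum fluorescence over baseline, integrated ratio, B score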
# MrgX1 agonist: human MrgX1 receptor agonism, primary screen. Q96LB2. MrgX1-HEK293 cells, Fluo-4 calcium fluorescence, agonist mode; active compounds read high. B-score at 10 µM. 310,000 compounds, 0.44% hits. AID 588627;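 active means calcium response B-score plate-corrected fluorescence ratio at least 3 library SD, with starting fluorescence B-score inside 5 SD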
#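 Material – MrgX1-expressing HEK293 cells · Input – 15,000 cells seeded per well · Dosing – compound as first of three additions · Times – overnight seeding, then 1 h dark dye loading · Measured by – kinetic Fluo-4 NW fluorescence of intracellular calcium · Read-out – B-scored fluorescence response ratio · Benchmarks – positive and negative control wells on each plate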
# MrgX1 antag conf: confirmation of human MrgX1 receptor antagonists | remaining BAM8-22 calcium response % of control (active compounds read low), % at 10 µM | 2,300 compounds, 19% hits | AID 602420 | MrgX1-HEK293, BAM8-22 calcium flux, Fluo-4; active compounds read low | shares compounds with MrgX1 antagonist;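 active means remaining agonist calcium response no higher than 100% minus 3 SD of agonist-only control wells, with starting fluorescence near control levels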;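 further: agonist BAM8-22 given at a near maximal EC90 to ECmax level; peak minus minimum fluorescence divided by baseline after agonist addition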
# HEK293 Ca flux: MrgX1 antagonist counter-screen hit in parental HEK293 cells | shares compounds with MrgX1 antagonist | Fluo-4 calcium fluorescence, FDSS | fluorescence ratio F(max-min)/F0 at 10 µM | 4,000 compounds, 2% hits;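 active means duplicate-averaged calcium fluorescence ratio at least three times the standard deviation of buffer wells, a nonspecific response in parental cells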
# HEK293 Ca counter: activity in parental HEK293 cells without MrgX1; shares compounds with MrgX1 antagonist; AID 624114; parental HEK293 calcium flux, Fluo-4 fluorescence ratio; active compounds read high; fluorescence ratio F(max-min)/F0 at 10 µM; 4,000 compounds, 0.4% hits;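 active means calcium fluorescence ratio, averaged over duplicates, at least 3 SD of the buffer-well ratio, meaning a nonspecific response in receptor-free cells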;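 further: untransfected parental HEK293 lacking MrgX1 used as counterscreen for MrgX1 allosteric activators; fluorescence change taken during the second addition on a kinetic imager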
# HEK293 Ca cntr2: MrgX1 activator counter-screen hit in parental HEK293 cells; shares compounds with MrgX1 antagonist; Fluo-4 calcium fluorescence (FDSS); active compounds read high; fluorescence ratio F(max-min)/F0 at 10 µM; 4,000 compounds, 8.7% hits; AID 624115;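 active means calcium fluorescence ratio at least three times the spread of buffer wells, meaning a non-specific response in parental cells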
# Starred values were filed as active, the others as inactive; i = inactive; / = no result given. In the library only some 3.5% were active in any assay of this set; here they are far more common.
SMILES,MrgX1 antagonist,MrgX1 PAM,RGS4 inh,RGS4 pot,MrgX1 agonist,MrgX1 antag conf,HEK293 Ca flux,HEK293 Ca counter,HEK293 Ca cntr2
CCOCCCNC(=S)N(CCCN(C)C)Cc1cc2cc3c(cc2[nH]c1=O)OCCO3,i,i,i,i,i,/,/,/,/
Cc1ccccc1NC(=O)c1ccco1,i,i,i,i,i,/,/,/,/
CCNC(=O)NC1c2ccccc2CSc2ccccc21 (configuration not stated),i,i,i,i,i,/,/,/,/
Cc1cc(/C=N/NC(=O)Cn2c3ccccc3c(=O)c3ccccc32)c(C)n1-c1ccc(Cl)cc1,/,/,i,i,/,/,/,/,/
CC(=O)N1c2ccc(S(=O)(=O)N(C)Cc3ccco3)cc2CC1C (configuration not stated),i,i,i,i,i,/,/,/,/
O=C1OCCC1Sc1nnc(-c2cccc(Br)c2)o1 (configuration not stated),-5.1*,i,i,i,i,i,i,i,i
Cc1cc(-c2ccccc2)[nH]c(=O)c1S(=O)(=O)c1ccc(Cl)cc1,-8.96*,i,i,i,i,i,i,i,i
Cc1cc(C)c(NC(=O)C2CCN(c3cnccn3)CC2)c(C)c1,-6.1*,i,i,i,i,i,i,i,i
CCN(Cc1ccncc1)C(=O)C(CO)c1ccccc1 (configuration not stated),i,i,i,i,i,/,/,/,/
CCOc1ccc(C(=O)CCC(=O)Nc2ccc(C)cn2)cc1,-5.67*,i,i,i,i,81.5%*,i,i,i
O=C(NC1CCCC1)c1cc(COc2ccc3ncccc3c2)on1,i,i,i,i,i,/,/,/,/
O=C(NCCCN1CCOCC1)c1cccs1,-8.79*,i,/,/,i,79.2%*,i,i,i
CCNC(=O)c1ccccc1NC(=O)C1CC(=O)N(C(C)C)C1 (configuration not stated),i,i,i,i,i,/,/,/,/
CC(C)NC(=O)COC(=O)Cn1[nH]c(=O)c2ccccc2c1=O,i,i,i,i,i,/,/,/,/
c1coc(C2Nc3ccccc3-c3nc4ccccc4n32)c1 (configuration not stated),-6.32*,i,i,i,i,i,i,i,i
Cc1cccc(OCCCC(=O)NC2CCCCC2)c1,-6.74*,i,i,i,i,i,i,i,i
CSc1nc(SCC(=O)O)c2sc3nc(-c4ccccc4)c4c(c3c2n1)CCC4,/,/,i,i,/,/,/,/,/
CCCCCCCCCCOC(=O)Cn1c(COc2ccccc2C)[n+](C)c2ccccc21,-11.8*,i,i,-7.42*,i,i,i,i,i
CCCN1CCN(c2nc(-c3cccs3)nc3ccccc23)CC1,i,i,i,i,i,/,/,/,/
O=C(CSc1ccc(F)cc1)Nc1ccccc1N1CCOCC1,i,i,i,i,i,/,/,/,/
Nc1nc(SCC(=O)N2N=C(c3ccc(Cl)cc3)CC2c2ccco2)n[nH]1 (configuration not stated),i,i,i,i,i,/,/,/,/
COC(=O)C(Cc1c[nH]c2ccccc12)N1CCS(=O)(=O)CC1 (configuration not stated),-5.67*,i,i,i,i,i,i,i,i
